{"source": "paper PMC5756068", "about": "(Nature chemical biology, 2016)", "key": {"[1]": {"system": "MDM2", "test": "FRET microscopy, peptide-GFP and MDM2-mCherry", "format": "binding", "settings": "HEK293T cells, confocal FRET microscopy, 48 h after transfection", "summary_of_the_method": "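HEK293T cells were seeded at 5 × 10^4 per well on poly-L-lysine-coated glass coverslips and kept at 37°C in 5% CO2. They were co-transfected with GFP-fused peptide and mCherry-fused target, then fixed with 4% paraformaldehyde 48 h later, washed in PBS and imaged by confocal FRET microscopy at room temperature. Laser power and PMT gain were held constant. […] excitation was used with FRET detection at […]. Net FRET was obtained by subtracting GFP bleed-through and mCherry direct emission. Controls expressed GFP and/or mCherry alone.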"}, "[2]": {"system": "MDM2", "test": "shRNA-induced cell viability rescue, MDM2 knockdown", "format": "cell-based", "settings": "shRNA cells transfected with peptide; triplicate"}, "[3]": {"system": "RWP1 cells", "test": "Downstream effects of peptide expression, Western blot, RWP1", "format": "cell-based, human"}, "[4]": {"system": "Mia Paca-2 cells", "test": "Downstream effects of peptide expression, Western blot, Mia Paca-2", "format": "cell-based"}, "[5]": {"system": "Panc 02.03 cells", "test": "Downstream effects of peptide expression, Western blot, Panc 02.03", "format": "cell-based"}, "[6]": {"test": "Downstream effect of peptide, gels of Fig. 4 and Supplementary Fig. 7", "format": "cell-based", "settings": "triplicate; cell line not stated"}, "[7]": {"system": "HEK293T cells", "test": "Downstream effects of peptide expression, Western blot, HEK293T", "format": "cell-based, human"}, "[8]": {"system": "AKT (S473) phosphorylation in RWP1 cells", "test": "Serum-induced AKT", "format": "cell-based, human", "settings": "RWP1 starved 24 hours, 10% FBS for 20 minutes; Western blot", "summary_of_the_method": "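Peptide expressed or not in RWP1 cells, which were starved 24 h and then given 10% FBS for 20 min. Lysate proteins run on 10% Bis-Tris SDS-PAGE and transferred to PVDF. Blots probed with anti-AKT (1:1000) or anti-phospho-AKT S473 (1:1000), then HRP secondary (1:2500), with ECL detection. Paired with HEK293T cells treated the same way.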"}, "[9]": {"system": "RWP1 cells", "test": "Cell viability with synthetic lipidated peptides, RWP1", "format": "cell-based, human", "settings": "duplicate"}, "[10]": {"system": "cell cycle", "test": "FACS analysis of cell cycle", "format": "cell-based", "settings": "triplicate"}, "[11]": {"system": "SFN", "test": "shRNA-induced cell viability rescue, SFN knockdown", "format": "cell-based", "settings": "shRNA cells transfected with peptide; triplicate"}, "[12]": {"system": "GCHFR", "test": "shRNA-induced cell viability rescue, GCHFR knockdown", "format": "cell-based", "settings": "shRNA cells transfected with peptide; triplicate"}}, "data": [{"substance": "ETFSDLW", "values": [{"measurement": "FRET signal with MDM2", "setting": "[1]", "value": "Positive FRET signals"}, {"measurement": "rescue of peptide phenotype by knockdown of MDM2", "setting": "[2]", "value": "showed rescue of the peptide phenotype"}, {"measurement": "p21 level", "setting": "[3]", "value": "increase in p21 levels"}, {"measurement": "p53 level", "setting": "[3]", "value": "decrease in degradation of p53"}, {"measurement": "p21 level", "setting": "[4]", "value": "increase in p21 levels"}, {"measurement": "p53 level", "setting": "[4]", "value": "decrease in degradation of p53"}, {"measurement": "p21 level", "setting": "[5]", "value": "increase in p21 levels"}, {"measurement": "p53 level", "setting": "[5]", "value": "decrease in degradation of p53"}, {"measurement": "P53 level", "setting": "[6]", "value": "increasing P53 levels"}]}, {"substance": "KFFCTIL", "values": [{"measurement": "phospho-AKT (S473) level", "setting": "[7]", "value": "did not affect the level of phospho-AKT"}, {"measurement": "p21 level", "setting": "[3]", "value": "increased the expression of p21"}, {"measurement": "phospho-AKT (S473) level", "setting": "[3]", "value": "decrease of the level of phospho-AKT (S473)"}, {"measurement": "serum-induced AKT phosphorylation", "setting": "[8]", "value": "inhibited the increase in AKT phosphorylation"}, {"measurement": "p21 level", "setting": "[5]", "value": "increased the expression of p21"}, {"measurement": "phospho-AKT (S473) level", "setting": "[5]", "value": "decrease of the level of phospho-AKT (S473)"}]}, {"substance": "PSSLAYSLKKH", "values": [{"measurement": "p21 level", "setting": "[7]", "value": "did not affect the level of p53 and p21"}, {"measurement": "p53 level", "setting": "[7]", "value": "did not affect the level of p53 and p21"}, {"measurement": "p21 level", "setting": "[3]", "value": "accumulation of p53 and p21"}, {"measurement": "p53 level", "setting": "[3]", "value": "accumulation of p53 and p21"}, {"measurement": "p21 level", "setting": "[4]", "value": "accumulation of p53 and p21"}, {"measurement": "p53 level", "setting": "[4]", "value": "accumulation of p53 and p21"}, {"measurement": "p21 level", "setting": "[5]", "value": "accumulation of p53 and p21"}, {"measurement": "p53 level", "setting": "[5]", "value": "accumulation of p53 and p21"}]}, {"substance": "Pal-NPFREKKFFCTIL-NH2 [GNG4-1]", "values": [{"measurement": "effect on cell viability (in words)", "setting": "[9]", "value": "strong dosage dependent effects on cell viability"}]}, {"substance": "Pal-PSSLAYSLKKH-OH [INCENP-1]", "values": [{"measurement": "effect on cell viability (in words)", "setting": "[9]", "value": "strong dosage dependent effects on cell viability"}]}, {"substance": "Pal-RTLSQLYCSYGPLT-OH [MUS81-1]", "values": [{"measurement": "effect on cell viability (in words)", "setting": "[9]", "value": "strong dosage dependent effects on cell viability"}]}, {"substance": "RTLSQLYCSYGPLT", "values": [{"measurement": "p21 level", "setting": "[3]", "value": "increases the expression of p53 and p21"}, {"measurement": "p53 level", "setting": "[3]", "value": "increases the expression of p53 and p21"}, {"measurement": "p21 level", "setting": "[5]", "value": "increases the expression of p53 and p21"}, {"measurement": "p53 level", "setting": "[5]", "value": "increases the expression of p53 and p21"}]}, {"substance": "TEGPDSD", "values": [{"measurement": "cdc2 expression", "setting": "[3]", "value": "reduced expression of both cyclin B1 and cdc2"}, {"measurement": "cyclin A2 expression", "setting": "[3]", "value": "increase of cyclin A2 expression"}, {"measurement": "cyclin B1 expression", "setting": "[3]", "value": "reduced expression of both cyclin B1 and cdc2"}, {"measurement": "effect on cell cycle", "setting": "[10]; FACS, DAPI, 24, 72 and 120 hours, cell line not stated", "value": "cell cycle arrest in G2"}, {"measurement": "percentage of GFP positive cells vs GFP alone", "setting": "[10]; different time points", "value": "similar"}, {"measurement": "cdc2 expression", "setting": "[4]", "value": "reduced expression of both cyclin B1 and cdc2"}, {"measurement": "cyclin A2 expression", "setting": "[4]", "value": "increase of cyclin A2 expression"}, {"measurement": "cyclin B1 expression", "setting": "[4]", "value": "reduced expression of both cyclin B1 and cdc2"}, {"measurement": "cyclin A2 expression", "setting": "[5]", "value": "increase of cyclin A2 expression"}, {"measurement": "rescue of peptide phenotype by knockdown of SFN", "setting": "[11]", "value": "showed rescue of the peptide phenotype"}, {"measurement": "cdc2 level", "setting": "[6]", "value": "decrease in cyclin B1 and cdc2 levels"}, {"measurement": "cyclin A level", "setting": "[6]", "value": "increase in cyclin A"}, {"measurement": "cyclin B1 level", "setting": "[6]", "value": "decrease in cyclin B1 and cdc2 levels"}]}, {"substance": "VWCLHKE", "values": [{"measurement": "rescue of peptide phenotype by knockdown of GCHFR", "setting": "[12]", "value": "showed rescue of the peptide phenotype"}]}]}
